Published values gathered from unrelated publications.
Compare with care: the assays were run in different laboratories.
Cell line: MDA-MB-468
Effect on: cell growth or viability

| Structure (SMILES) | method | concentration | time | measurement | result |
| --- | --- | --- | --- | --- | --- |
| Cc1cc(NS(=O)(=O)c2ccc(NC(=O)COc3ccc(C(C)(C)c4ccccc4)cc3)cc2)nc(C)n1 | MTT | – | 48 h | IC50 | 44.3 µM |
| Cc1ncsc1-c1ccc(CNC(=O)[C@@H]2C[C@@H](O)CN2C(=O)[C@@H](NC(=O)CCCCCCCCCC(=O)N2CCN(CC[C@H](NC(=O)C3(N)CCN(c4ncnc5[nH]ccc45)CC3)c3ccc(Cl)cc3)CC2)C(C)(C)C)cc1 | – | – | 72 h | GI50 | 0.49 µM |
| Cc1cc(NCCCCCCCCNc2cc(C)nc3cc(N)ccc23)c2ccc(N)cc2n1 | MTT | – | – | IC50 | 5.1 µM |
| NC1(C(=O)N[C@@H](CCO)c2ccc(Cl)cc2)CCN(c2ncnc3[nH]ccc23)CC1 | – | – | 72 h | GI50 | > 8 µM |
| COc1cc(-c2ccc(-c3ccc(C(=N)N)nc3)s2)cc(OC)c1OC | SRB | – | – | GI50 | 1.74 µM |
| Cc1cc(NCCCCCCCNc2cc(C)nc3cc(N)ccc23)c2ccc(N)cc2n1 | MTT | – | 96 h | IC50 | 16 µM |
| COc1ccc(-c2ccc(-c3ccc(C(=N)N)nc3)s2)cc1Cl | SRB | – | – | GI50 | 1.74 µM |
| COc1ccc(C(=O)/C=C/c2ccc(Cl)c(Cl)c2)cc1S(N)(=O)=O | SRB | 10 µM | – | inhibition | 119% |
| CCc1ccc(N2NC(=O)/C(=C/c3ccc(-c4ccc(S(=O)(=O)Nc5nccs5)cc4)o3)C2=O)cc1 | MTT | – | 72 h | IC50 | 73.5 µM |
| c1csc(-c2c3ccccc3cc3c2ccc2ccccc23)c1 | MTT | – | – | IC50 | 34 µM |
| CC(=O)c1c(C)c2cnc(Nc3ccc(N4CCNCC4)cn3)nc2n(C2CCCC2)c1=O | resazurin | – | – | GI50 | 7.5 µM |
| COc1ccc(C(=O)/C=C/c2cccc(Br)c2)cc1S(N)(=O)=O | SRB | 10 µM | – | inhibition | 154% |
